Test [1] addresses Tyrosine-protein kinase CSK (Homo sapiens) (UniProt P41240). Put plainly: Inhibition of CSK assessed as residual activity at 10 uM by Cherenkov counting relative to control in presence of 20 uM ATP. The procedure, abridged: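 Single-point profiling at 10 µM in a panel of 78 protein kinases. Kinase activity is expressed as a percentage relative to control assays without compound.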

Test [2] deals with Ribosomal protein S6 kinase alpha-5 (Homo sapiens) (UniProt O75582). The test is described as follows: Inhibition of MSK1 assessed as residual activity at 10 uM by Cherenkov counting relative to control in presence of 20 uM ATP.
Ribosomal protein S6 kinase alpha-5 (Homo sapiens), sequence (O75582 whole entry, looked up): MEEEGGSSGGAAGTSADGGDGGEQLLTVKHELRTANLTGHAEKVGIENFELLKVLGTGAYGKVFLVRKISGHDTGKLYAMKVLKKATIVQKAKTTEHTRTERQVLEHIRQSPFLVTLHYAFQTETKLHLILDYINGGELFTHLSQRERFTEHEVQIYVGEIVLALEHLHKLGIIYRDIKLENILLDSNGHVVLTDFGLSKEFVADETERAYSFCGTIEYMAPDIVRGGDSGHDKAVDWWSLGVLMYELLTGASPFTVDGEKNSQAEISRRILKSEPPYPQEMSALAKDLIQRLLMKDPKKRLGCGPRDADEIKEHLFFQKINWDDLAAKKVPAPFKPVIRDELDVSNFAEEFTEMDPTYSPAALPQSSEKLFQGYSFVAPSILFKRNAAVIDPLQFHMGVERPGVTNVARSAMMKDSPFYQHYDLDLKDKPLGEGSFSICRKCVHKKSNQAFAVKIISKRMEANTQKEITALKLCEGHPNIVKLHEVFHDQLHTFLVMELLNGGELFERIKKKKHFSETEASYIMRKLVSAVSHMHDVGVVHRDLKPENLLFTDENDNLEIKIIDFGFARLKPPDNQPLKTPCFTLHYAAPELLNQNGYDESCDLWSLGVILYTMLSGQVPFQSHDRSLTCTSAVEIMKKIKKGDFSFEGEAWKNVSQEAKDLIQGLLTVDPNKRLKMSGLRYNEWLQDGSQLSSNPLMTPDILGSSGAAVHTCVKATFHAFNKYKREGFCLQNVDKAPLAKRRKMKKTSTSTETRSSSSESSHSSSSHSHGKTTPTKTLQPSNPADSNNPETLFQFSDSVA
Test [3] addresses Ephrin type-B receptor 3 (Homo sapiens) (UniProt P54753). Put plainly: Inhibition of EPHB3 assessed as residual activity at 0.1 uM by Cherenkov counting relative to control. The procedure, abridged: (§1)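 Single-concentration screen at 0.1 µM across a panel of 76 protein kinases. Each kinase was run at an ATP concentration approximating its ATP Km. Results are % mean residual activity versus control assays without compound (n = 3 ± SD).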

The target in test [4] is Dual specificity tyrosine-phosphorylation-regulated kinase 1A (Homo sapiens) (UniProt Q13627). The test is described as follows: Inhibition of DYRK1A assessed as residual activity at 0.1 uM by Cherenkov counting relative to control in presence of 50 uM ATP. The procedure, abridged: as §1
For test [5], the target named is Homeodomain-interacting protein kinase 2 (Homo sapiens) (UniProt Q9H2X6). The test is described as follows: Inhibition of HIPK2 assessed as residual activity at 0.1 uM by Cherenkov counting relative to control in presence of 5 uM ATP. The procedure, abridged: as §1
Homeodomain-interacting protein kinase 2 (Homo sapiens), sequence (Q9H2X6 whole entry, looked up): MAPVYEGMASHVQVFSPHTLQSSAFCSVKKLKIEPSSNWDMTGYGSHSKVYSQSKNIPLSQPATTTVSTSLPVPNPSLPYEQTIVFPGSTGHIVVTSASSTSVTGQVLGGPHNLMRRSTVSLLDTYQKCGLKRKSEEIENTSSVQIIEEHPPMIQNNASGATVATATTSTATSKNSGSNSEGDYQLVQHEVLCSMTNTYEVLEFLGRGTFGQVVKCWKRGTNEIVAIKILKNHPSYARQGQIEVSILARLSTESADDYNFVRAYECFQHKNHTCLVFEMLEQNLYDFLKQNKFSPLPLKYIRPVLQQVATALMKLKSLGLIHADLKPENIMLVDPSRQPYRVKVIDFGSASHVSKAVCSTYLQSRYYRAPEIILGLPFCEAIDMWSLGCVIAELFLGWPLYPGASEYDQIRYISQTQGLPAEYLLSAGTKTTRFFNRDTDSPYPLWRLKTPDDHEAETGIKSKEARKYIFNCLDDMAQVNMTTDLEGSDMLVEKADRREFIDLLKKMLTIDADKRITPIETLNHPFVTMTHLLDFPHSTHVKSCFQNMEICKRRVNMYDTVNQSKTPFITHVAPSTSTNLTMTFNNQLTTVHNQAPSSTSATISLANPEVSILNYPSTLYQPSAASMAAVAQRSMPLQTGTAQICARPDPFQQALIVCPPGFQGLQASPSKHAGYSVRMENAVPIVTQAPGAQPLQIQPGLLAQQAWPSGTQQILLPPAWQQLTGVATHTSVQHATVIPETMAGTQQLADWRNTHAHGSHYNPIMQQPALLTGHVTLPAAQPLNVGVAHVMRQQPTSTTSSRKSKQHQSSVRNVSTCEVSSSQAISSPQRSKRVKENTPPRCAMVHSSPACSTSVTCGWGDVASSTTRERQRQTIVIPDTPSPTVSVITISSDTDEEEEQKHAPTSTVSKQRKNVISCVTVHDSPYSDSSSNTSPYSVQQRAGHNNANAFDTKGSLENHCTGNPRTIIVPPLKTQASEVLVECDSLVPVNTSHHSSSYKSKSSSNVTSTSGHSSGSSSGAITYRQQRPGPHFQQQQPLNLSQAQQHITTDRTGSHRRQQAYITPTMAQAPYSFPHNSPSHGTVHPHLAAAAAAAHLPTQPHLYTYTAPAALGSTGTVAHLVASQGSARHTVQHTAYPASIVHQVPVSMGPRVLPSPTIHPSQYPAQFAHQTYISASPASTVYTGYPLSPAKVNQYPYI
Test [6] deals with T1, Eukaryotic elongation factor 2 kinase (Homo sapiens) (UniProt O00418).
T1 sequence (whole entry): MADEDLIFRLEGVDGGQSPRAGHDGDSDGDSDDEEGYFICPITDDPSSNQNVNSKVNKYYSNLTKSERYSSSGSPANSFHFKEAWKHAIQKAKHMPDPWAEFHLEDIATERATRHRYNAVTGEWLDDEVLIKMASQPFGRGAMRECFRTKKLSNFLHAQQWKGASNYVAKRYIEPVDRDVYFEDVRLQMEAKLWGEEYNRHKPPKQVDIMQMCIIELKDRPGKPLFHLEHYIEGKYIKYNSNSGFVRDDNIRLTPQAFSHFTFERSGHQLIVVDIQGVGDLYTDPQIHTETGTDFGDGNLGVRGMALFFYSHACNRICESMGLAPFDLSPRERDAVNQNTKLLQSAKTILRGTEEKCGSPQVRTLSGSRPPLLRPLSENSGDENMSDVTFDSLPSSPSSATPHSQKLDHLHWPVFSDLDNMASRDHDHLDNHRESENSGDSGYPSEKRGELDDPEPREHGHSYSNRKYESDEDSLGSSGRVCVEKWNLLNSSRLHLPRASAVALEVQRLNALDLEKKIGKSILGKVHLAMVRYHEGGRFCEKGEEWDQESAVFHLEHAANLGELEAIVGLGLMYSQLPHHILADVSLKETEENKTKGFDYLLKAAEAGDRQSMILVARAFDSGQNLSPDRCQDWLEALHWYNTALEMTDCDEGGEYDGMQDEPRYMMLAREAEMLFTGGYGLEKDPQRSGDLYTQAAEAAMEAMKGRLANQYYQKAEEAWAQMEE
Put plainly: Inhibition of EF2K assessed as residual activity at 0.1 uM by Cherenkov counting relative to control in presence of 5 uM ATP. The procedure, abridged: as §1

The target in test [7] is T2, Dual specificity tyrosine-phosphorylation-regulated kinase 2 (Homo sapiens) (UniProt Q92630).
T2 sequence (whole entry): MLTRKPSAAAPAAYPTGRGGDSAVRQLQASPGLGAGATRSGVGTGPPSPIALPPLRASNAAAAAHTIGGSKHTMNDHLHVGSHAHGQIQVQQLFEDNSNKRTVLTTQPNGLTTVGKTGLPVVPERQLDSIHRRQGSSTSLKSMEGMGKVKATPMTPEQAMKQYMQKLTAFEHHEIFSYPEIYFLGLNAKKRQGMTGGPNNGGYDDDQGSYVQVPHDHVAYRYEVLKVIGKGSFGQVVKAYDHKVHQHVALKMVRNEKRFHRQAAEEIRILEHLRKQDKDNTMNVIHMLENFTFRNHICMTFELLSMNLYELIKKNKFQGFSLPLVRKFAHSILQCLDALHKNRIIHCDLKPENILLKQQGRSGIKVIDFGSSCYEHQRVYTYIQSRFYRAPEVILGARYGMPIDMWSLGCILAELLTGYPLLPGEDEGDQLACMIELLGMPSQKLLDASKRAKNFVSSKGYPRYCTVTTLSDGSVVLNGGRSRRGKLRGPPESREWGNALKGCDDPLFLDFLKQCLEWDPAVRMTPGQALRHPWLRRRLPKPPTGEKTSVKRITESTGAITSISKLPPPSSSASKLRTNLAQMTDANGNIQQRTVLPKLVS
Put plainly: Inhibition of DYRK2 assessed as residual activity at 0.1 uM by Cherenkov counting relative to control in presence of 50 uM ATP. The procedure, abridged: as §1

A short description of test [8]: Inhibition of PKA assessed as residual activity at 0.1 uM by Cherenkov counting relative to control in presence of 20 uM ATP. The procedure, abridged: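 Single-concentration selectivity screen at 0.1 μM against a panel of 76 protein kinases. Each kinase was run at an ATP level approximating its Km for ATP. Output is mean residual activity as % of the control assay without compound, n = 3 ± SD.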

For test [9], the target named is Mitogen-activated protein kinase 14 (Homo sapiens, UniProt Q16539). The test is described as follows: Inhibition of p38alpha by Cherenkov counting.
Mitogen-activated protein kinase 14, sequence (Q16539 whole entry): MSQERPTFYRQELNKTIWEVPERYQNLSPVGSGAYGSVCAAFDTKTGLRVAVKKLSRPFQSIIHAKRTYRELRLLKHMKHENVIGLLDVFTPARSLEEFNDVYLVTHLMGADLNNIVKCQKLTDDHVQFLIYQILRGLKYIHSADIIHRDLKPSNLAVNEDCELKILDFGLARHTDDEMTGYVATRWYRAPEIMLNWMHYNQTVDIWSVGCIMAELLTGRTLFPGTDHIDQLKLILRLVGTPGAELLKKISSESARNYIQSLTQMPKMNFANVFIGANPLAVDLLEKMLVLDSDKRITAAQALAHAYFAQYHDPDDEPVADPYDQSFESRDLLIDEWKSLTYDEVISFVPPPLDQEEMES

Ephrin type-B receptor 3 (Homo sapiens), sequence (P54753 whole entry): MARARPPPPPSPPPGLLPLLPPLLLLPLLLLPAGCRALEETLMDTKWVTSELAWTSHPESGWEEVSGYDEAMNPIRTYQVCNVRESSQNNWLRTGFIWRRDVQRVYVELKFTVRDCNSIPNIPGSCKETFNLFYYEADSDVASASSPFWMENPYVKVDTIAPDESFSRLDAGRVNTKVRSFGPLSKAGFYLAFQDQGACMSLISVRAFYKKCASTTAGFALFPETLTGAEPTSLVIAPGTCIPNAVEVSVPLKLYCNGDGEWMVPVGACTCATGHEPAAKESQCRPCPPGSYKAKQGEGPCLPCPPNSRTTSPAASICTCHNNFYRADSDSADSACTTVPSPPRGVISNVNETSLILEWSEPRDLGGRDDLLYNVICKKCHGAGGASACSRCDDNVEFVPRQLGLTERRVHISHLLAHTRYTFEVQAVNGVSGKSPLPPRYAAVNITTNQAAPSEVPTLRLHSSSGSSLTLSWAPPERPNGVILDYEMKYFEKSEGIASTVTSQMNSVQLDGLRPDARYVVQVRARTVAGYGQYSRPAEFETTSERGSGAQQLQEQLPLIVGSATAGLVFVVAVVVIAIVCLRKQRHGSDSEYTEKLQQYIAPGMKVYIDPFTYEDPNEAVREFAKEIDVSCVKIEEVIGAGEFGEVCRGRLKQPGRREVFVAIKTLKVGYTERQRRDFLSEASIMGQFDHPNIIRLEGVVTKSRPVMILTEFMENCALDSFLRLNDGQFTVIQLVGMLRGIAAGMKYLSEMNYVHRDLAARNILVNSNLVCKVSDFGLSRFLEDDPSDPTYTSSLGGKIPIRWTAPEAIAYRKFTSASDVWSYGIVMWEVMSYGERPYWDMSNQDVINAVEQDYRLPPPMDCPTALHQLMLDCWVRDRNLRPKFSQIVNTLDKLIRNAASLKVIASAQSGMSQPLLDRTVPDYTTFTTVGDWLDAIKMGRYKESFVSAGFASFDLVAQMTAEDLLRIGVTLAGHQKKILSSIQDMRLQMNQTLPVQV
Tyrosine-protein kinase CSK (Homo sapiens), sequence (P41240 2-450 limits assumed): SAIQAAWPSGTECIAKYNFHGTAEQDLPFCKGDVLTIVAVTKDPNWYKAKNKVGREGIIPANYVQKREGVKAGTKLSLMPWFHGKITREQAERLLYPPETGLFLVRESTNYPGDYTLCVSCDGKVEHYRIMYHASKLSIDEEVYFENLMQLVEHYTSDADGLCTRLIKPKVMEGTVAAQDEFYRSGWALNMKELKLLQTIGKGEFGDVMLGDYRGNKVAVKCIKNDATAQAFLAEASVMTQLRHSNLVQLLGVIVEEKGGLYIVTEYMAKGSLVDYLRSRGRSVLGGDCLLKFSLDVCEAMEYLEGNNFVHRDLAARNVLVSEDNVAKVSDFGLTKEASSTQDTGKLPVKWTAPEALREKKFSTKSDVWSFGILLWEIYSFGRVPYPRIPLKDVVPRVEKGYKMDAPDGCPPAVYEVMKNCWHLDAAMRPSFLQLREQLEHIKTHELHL

For `CC(C)c1noc(-c2ccc(F)cc2)c1-c1ccncc1`, the Activity is 95% in test [1] and 113% in test [2].

As for `CC(C)c1onc(-c2ccc(F)cc2)c1-c1ccncc1`, the values for the Activity in [1] and in test [2] were 87% and 95%, respectively.

As usually defined, the IC50 is the point on the concentration scale where inhibition reaches its midpoint. Higher therefore signals weaker potency in that assay. Take `COc1ccc(/C=C/C(=O)Nc2cc(-c3[nH]c([S+](C)[O-])nc3-c3ccc(F)cc3)ccn2)c(OC)c1` (stereo not drawn): the Activity was found to be 95% in [3]; 86% in [4]; 104% in test [5]; 102% in test [6]; 101% in [7]; 92% in test [8]. For the same compound, in test [9], the IC50 was 41 nM.

`COc1ccc(/C=C/C(=O)Nc2cc(-c3[nH]c(SC)nc3-c3ccc(F)cc3)ccn2)c(OC)c1`: the Activity in test [3] worked out at 94%; in [4] it was 78%; in test [5], 94%; in test [6], 100%; in test [7] it was 82%; in [8], 84%. For the same compound, half-maximal inhibition in [9] (IC50) required 19 nM.

(Values after ChEMBL document CHEMBL1155278, “3,4-Diaryl-isoxazoles and -imidazoles as potent dual inhibitors of p38alpha mitogen activated protein kinase and casein kinase 1delta” (J Med Chem, 2009).)
